What was measured:
Type in all cases: ADME, organism-based
[1] = test system: Homo sapiens; assay: Mean change in blood glucose concentration in healthy white human plasma with CYP2C8*1/*3 genotype at 2 mg, po up to 6 hrs; details: in vivo
Method in brief: (§1)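 Single 2 mg oral dose in healthy Caucasian volunteers genotyped for CYP2C8*3, with SLCO1B1 521T>C also typed. […] Mean change is the average difference between values up to 6 h post-dose and baseline. Fasting lasted to 6 h. Mean with 95% CI or SD by genotype group.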

[2] = species: Homo sapiens; assay: Maximal change in blood glucose concentration in healthy human plasma with SLCO1B1 521TC genotype at 0.5 mg
[3] = AUC (0 to infinity) in healthy white human with SLCO1B1 521TT/CYP2C8*1/*3 combined genotype at 2 mg, po; set-up: dose 2 mg, route oral, time infinity; details: plasma
Method in brief: (§2)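 Healthy Caucasians genotyped for CYP2C8*3 and SLCO1B1 521T>C were given a single oral 2 mg dose of repaglinide, and alcohol, caffeine and grapefruit were withheld. Plasma was sampled before dosing and at 15 times from 0.25 to 24 h. Drug was measured by LC-MS/MS against diclofenac internal standard, linear 0.098–79.139 µg/L. Noncompartmental analysis: Cmax taken as observed; AUC by linear/log-linear trapezoidal rule extrapolated to infinity.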

[4] = Oral clearance in healthy white human with CYP2C8*3/*3 genotype at 2 mg, po; details: in vivo
Method in brief: (§3)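 Repaglinide was assayed by LC-MS/MS with diclofenac internal standard (LLOQ 0.098 µg/L). Noncompartmental analysis gave AUC by linear/log-linear trapezoidal rule extrapolated to infinity. Weight-adjusted oral clearance = dose/(AUC × body weight).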

[5] = test system: Homo sapiens; assay: Maximal change in blood glucose concentration in healthy white human plasma with CYP2C8*1/*1 genotype at 2 mg, po up to 6 hrs; details: in vivo
Method in brief: (§4)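 Venous blood glucose was read at each blood sampling time after a single oral 2 mg dose, with fasting up to 6 h. […] Maximal change is the largest change from baseline. Mean change is the average difference between values up to 6 h post-dose and baseline.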

[6] = AUC (0 to infinity) in healthy white human with CYP2C8*3/*3 genotype at 2 mg, po; set-up: dose 2 mg, route oral, time infinity; details: plasma; method in brief: as §2
[7] = test system: Homo sapiens; assay: Mean change in blood glucose concentration in healthy white human plasma SLCO1B1 521TC/CYP2C8*1/*3 combined genotype at 2 mg, po; details: in vivo; method in brief: as §4
[8] = test system: Homo sapiens; assay: Maximal change in blood glucose concentration in healthy white human plasma with CYP2C8*3/*3 genotype at 2 mg, po up to 6 hrs; details: in vivo; method in brief: as §4
[9] = test system: Homo sapiens; assay: Mean change in insulin concentration in healthy white human plasma with SLCO1B1 521TC/CYP2C8*1/*3 combined genotype at 2 mg, po; details: in vivo
Method in brief: (§5)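 Healthy Caucasians got a single 2 mg oral dose and were genotyped for CYP2C8*3 and SLCO1B1 521T>C. Plasma insulin was sampled from pre-dose to 6 h and measured by solid-phase enzyme-labelled chemiluminescent immunometric assay (calibration 2–300 mU/l). Mean change is the average of post-dose values minus baseline up to 6 h, summarised per genotype group.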

[10] = AUC (0 to infinity) in healthy white human with SLCO1B1 521TC/CYP2C8*1/*1 combined genotype at 2 mg, po; set-up: dose 2 mg, route oral, time infinity; details: plasma; method in brief: as §2
[11] = test system: Homo sapiens; assay: Mean change in blood glucose concentration in healthy white human plasma SLCO1B1 521TC/CYP2C8*1/*1 combined genotype at 2 mg, po; details: in vivo; method in brief: as §4
[12] = test system: Homo sapiens; assay: Mean change in insulin concentration in healthy white human plasma with CYP2C8*3/*3 genotype at 2 mg, po up to 6 hrs; details: in vivo; method in brief: as §5
[13] = test system: Homo sapiens; assay: Mean change in insulin concentration in healthy white human plasma with SLCO1B1 521TT/CYP2C8*1/*1 combined genotype at 2 mg, po; details: in vivo; method in brief: as §5
[14] = Oral clearance in healthy white human with CYP2C8*1/*1 genotype at 2 mg, po; details: in vivo; method in brief: as §3
[15] = Cmax in healthy white human with SLCO1B1 521CC/CYP2C8*1/*3 combined genotype at 2 mg, po; set-up: dose 2 mg, route oral; details: in vivo; method in brief: as §2
[16] = AUC (0 to infinity) in healthy white human with CYP2C8*1/*3 genotype at 2 mg, po; set-up: dose 2 mg, time infinity, route oral; details: plasma; method in brief: as §2
[17] = AUC (0 to infinity) in healthy white human with SLCO1B1 521CC/CYP2C8*3/*3 combined genotype at 2 mg, po; set-up: dose 2 mg, route oral, time infinity; details: plasma; method in brief: as §2
[18] = Cmax in healthy white human with SLCO1B1 521TC/CYP2C8*3/*3 combined genotype at 2 mg, po; set-up: dose 2 mg, route oral; details: in vivo; method in brief: as §2
[19] = Cmax in healthy white human with SLCO1B1 521TC/CYP2C8*1/*3 combined genotype at 2 mg, po; set-up: dose 2 mg, route oral; details: in vivo; method in brief: as §2
[20] = test system: Homo sapiens; assay: Mean change in insulin concentration in healthy white human plasma with CYP2C8*1/*3 genotype at 2 mg, po up to 6 hrs; details: in vivo; method in brief: as §5
[21] = Cmax in healthy white human at 2 mg, po; set-up: dose 2 mg, route oral; details: in vivo; method in brief: as §2
[22] = test system: Homo sapiens; assay: Mean change in insulin concentration in healthy white human plasma at 2 mg, po up to 6 hrs; details: in vivo; method in brief: as §5
[23] = test system: Homo sapiens; assay: Mean change in insulin concentration in healthy white human plasma with SLCO1B1 521TT/CYP2C8*3/*3 combined genotype at 2 mg, po; details: in vivo; method in brief: as §5
[24] = test system: Homo sapiens; assay: Mean change in blood glucose concentration in healthy white human plasma at 2 mg, po up to 6 hrs; details: in vivo; method in brief: as §1
[25] = test system: Homo sapiens; assay: Maximal change in insulin concentration in healthy white human plasma with CYP2C8*1/*1 genotype at 2 mg, po up to 6 hrs; details: in vivo
Method in brief: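 Plasma insulin was sampled up to 6 h after a single oral 2 mg dose, with subjects fasting. It was measured by solid-phase enzyme-labelled chemiluminescent immunometric assay, calibration range 2–300 mU/l. Maximal change is the largest change from the baseline concentration within 6 h.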

[26] = test system: Homo sapiens; assay: Mean change in blood glucose concentration in healthy white human plasma SLCO1B1 521TC/CYP2C8*3/*3 combined genotype at 2 mg, po; details: in vivo; method in brief: as §1
[27] = test system: Homo sapiens; assay: Mean change in blood glucose concentration in healthy white human plasma with CYP2C8*1/*1 genotype at 2 mg, po up to 6 hrs; details: in vivo; method in brief: as §1
[28] = AUC (0 to infinity) in healthy white human with SLCO1B1 521TT/CYP2C8*3/*3 combined genotype at 2 mg, po; set-up: dose 2 mg, time infinity, route oral; details: plasma; method in brief: as §2
[29] = test system: Homo sapiens; assay: Mean change in blood glucose concentration in healthy white human plasma with CYP2C8*3/*3 genotype at 2 mg, po up to 6 hrs; details: in vivo; method in brief: as §1
[30] = Cmax in healthy white human with SLCO1B1 521TC/CYP2C8*1/*1 combined genotype at 2 mg, po; set-up: dose 2 mg, route oral; details: in vivo; method in brief: as §2
[31] = test system: Homo sapiens; assay: Mean change in insulin concentration in healthy white human plasma with CYP2C8*1/*1 genotype at 2 mg, po up to 6 hrs; details: in vivo; method in brief: as §5
[32] = species: Homo sapiens; assay: Maximal change in blood glucose concentration in healthy human plasma with SLCO1B1 521CC genotype at 0.5 mg
[33] = test system: Homo sapiens; assay: Mean change in blood glucose concentration in healthy white human plasma SLCO1B1 521TT/CYP2C8*1/*3 combined genotype at 2 mg, po; details: in vivo; method in brief: as §1
[34] = test system: Homo sapiens; assay: Mean change in insulin concentration in healthy white human plasma with SLCO1B1 521CC/CYP2C8*1/*3 combined genotype at 2 mg, po; details: in vivo; method in brief: as §5
[35] = Oral clearance in healthy white human with CYP2C8*1/*3 genotype at 2 mg, po; details: in vivo; method in brief: as §3

- Activity [1]: -0.65 mM
- Activity [2]: 1.9 mM
- AUC(0-inf) [3]: 117 ng·h/mL
- CL/F [4]: 8 mL/min/kg
- Activity [5]: -1.62 mM
- AUC(0-inf) [6]: 72.4 ng·h/mL
- Activity [7]: -1 mM
- Activity [8]: -1.48 mM
- Activity [9]: 5.6 mU/l
- AUC(0-inf) [10]: 146 ng·h/mL
- Activity [11]: -0.5 mM
- Activity [12]: 2.6 mU/L
- Activity [13]: 7.1 mU/l
- CL/F [14]: 7.5 mL/min/kg
- Cmax [15]: 17.7 ng/mL
- AUC(0-inf) [16]: 97.2 ng·h/mL
- AUC(0-inf) [17]: 95.8 ng·h/mL
- Cmax [18]: 15.3 ng/mL
- Cmax [19]: 45 ng/mL
- Activity [20]: 5.2 mU/L
- Cmax [21]: 52.8 ng/mL
- Activity [22]: 5.5 mU/L
- Activity [23]: 1 mU/l
- Activity [24]: -0.53 mM
- Activity [25]: 23.9 mU/L
- Activity [26]: -0.2 mM
- Activity [27]: -0.42 mM
- AUC(0-inf) [28]: 116 ng·h/mL
- Activity [29]: -0.5 mM
- Cmax [30]: 83.7 ng/mL
- Activity [31]: 6.7 mU/L
- Activity [32]: 2.3 mM
- Activity [33]: -0.5 mM
- Activity [34]: 0.6 mU/l
- CL/F [35]: 7.67 mL/min/kg
SMILES: CCOc1cc(CC(=O)N[C@@H](CC(C)C)c2ccccc2N2CCCCC2)ccc1C(=O)O [REPAGLINIDE]
